In ChEMBL document CHEMBL4014339, “Discovery of 1,4-Benzodiazepine-2,5-dione (BZD) Derivatives as Dual Nucleotide Binding Oligomerization Domain Containing 1/2 (NOD1/NOD2) Antagonists Sensitizing Paclitaxel (PTX) To Suppress Lewis Lung Carcinoma (LLC) Growth in Vivo” (J Med Chem, 2017) one finds inhibition and IC50 data, which are given here for 22 molecules.

As usually defined, the inhibition is how much of the control response was suppressed. What is called IC50 is the concentration at which inhibition is half-maximal.

Holding throughout (assay type): cell-based
Assay [1] deals with T1, Nucleotide-binding oligomerization domain-containing protein 1 (Homo sapiens) (UniProt Q9Y239).
T1 sequence (whole entry): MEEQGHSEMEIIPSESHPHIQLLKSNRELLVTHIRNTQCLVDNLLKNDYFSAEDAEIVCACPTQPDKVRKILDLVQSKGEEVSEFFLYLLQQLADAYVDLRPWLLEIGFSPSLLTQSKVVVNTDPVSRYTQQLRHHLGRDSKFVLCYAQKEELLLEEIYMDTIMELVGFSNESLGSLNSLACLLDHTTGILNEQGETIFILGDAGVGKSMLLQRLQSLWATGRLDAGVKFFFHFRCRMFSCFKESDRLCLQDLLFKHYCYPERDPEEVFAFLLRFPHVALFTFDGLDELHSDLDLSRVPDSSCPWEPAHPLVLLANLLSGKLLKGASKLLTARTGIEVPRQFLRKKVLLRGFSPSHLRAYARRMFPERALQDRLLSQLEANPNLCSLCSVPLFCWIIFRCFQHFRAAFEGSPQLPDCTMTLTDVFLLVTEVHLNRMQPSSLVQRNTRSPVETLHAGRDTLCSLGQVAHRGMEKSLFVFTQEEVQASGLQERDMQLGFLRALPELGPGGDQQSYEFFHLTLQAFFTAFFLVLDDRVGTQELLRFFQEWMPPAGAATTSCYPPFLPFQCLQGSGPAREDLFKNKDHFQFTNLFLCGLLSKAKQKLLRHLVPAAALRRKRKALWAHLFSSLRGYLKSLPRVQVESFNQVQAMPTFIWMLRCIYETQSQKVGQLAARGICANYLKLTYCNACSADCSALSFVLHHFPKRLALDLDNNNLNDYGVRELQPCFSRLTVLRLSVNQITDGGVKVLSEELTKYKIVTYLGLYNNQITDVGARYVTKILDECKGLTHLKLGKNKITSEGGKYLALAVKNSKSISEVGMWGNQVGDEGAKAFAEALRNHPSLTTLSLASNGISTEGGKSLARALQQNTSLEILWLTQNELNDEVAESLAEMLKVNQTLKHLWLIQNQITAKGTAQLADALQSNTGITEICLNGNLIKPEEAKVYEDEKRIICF
Put plainly: Antagonist activity at human NOD1 expressed in HEK-Blue cells assessed as inhibition of C12-iE-DAP-stimulated cell activation at 10 uM preincubated for 3 hrs followed by C12-iE-DAP addition measured after 20 hrs by SEAP reporter gene assay. In short, it runs like this:
(§1)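 HEK-Blue hNOD1 or hNOD2 cells preincubated with compound 3 h, then stimulated 20 h with C12-iE-DAP 50 ng/mL (NOD1) or MDP 100 ng/mL (NOD2); SEAP in supernatant quantified. Primary screen at 10 μM, hits repeated in triplicate; IC50 from dose-response, mean ± SD (n = 3), only for compounds reaching ≥50% inhibition at the screening concentration.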
On the technique in general: Reporter assays use an easily measured gene product as a stand-in for the process of interest.

The target in assay [2] is T1, Nucleotide-binding oligomerization domain-containing protein 1 (Homo sapiens). Put plainly: Antagonist activity at human NOD1 expressed in HEK-blue cells assessed as inhibition of C12-iE-DAP-stimulated cell activation at 5 uM preincubated for 3 hrs followed by C12-iE-DAP addition measured after 20 hrs by SEAP reporter gene assay.
Assay [3] deals with T2, Nucleotide-binding oligomerization domain-containing protein 1 (Homo sapiens, UniProt Q9Y239).
T2 sequence (Q9Y239 whole entry): T1 sequence (whole entry)
Put plainly: Antagonist activity at human NOD1 expressed in HEK-blue cells assessed as inhibition of C12-iE-DAP-stimulated cell activation preincubated for 3 hrs followed by C12-iE-DAP addition measured after 20 hrs by SEAP reporter gene assay. In short, it runs like this: as §1

Assay [4] addresses T3, Nucleotide-binding oligomerization domain-containing protein 2 (Homo sapiens, UniProt Q9HC29). Put plainly: Antagonist activity at human NOD2 expressed in HEK-Blue cells assessed as inhibition of MDP-stimulated cell activation at 10 uM preincubated for 3 hrs followed by MDP addition measured after 20 hrs by SEAP reporter gene assay. In short, it runs like this:
as §1

Assay [5] concerns the target T3, Nucleotide-binding oligomerization domain-containing protein 2. Put plainly: Antagonist activity at human NOD2 expressed in HEK-Blue cells assessed as inhibition of MDP-stimulated cell activation at 5 uM preincubated for 3 hrs followed by MDP addition measured after 20 hrs by SEAP reporter gene assay.
Assay [6] shares this target. Put plainly: Antagonist activity at human NOD2 expressed in HEK-Blue cells assessed as inhibition of MDP-stimulated cell activation preincubated for 3 hrs followed by MDP addition measured after 20 hrs by SEAP reporter gene assay. In short, it runs like this: as §1

T3 sequence (Q9HC29 whole entry, the tested form may be a part): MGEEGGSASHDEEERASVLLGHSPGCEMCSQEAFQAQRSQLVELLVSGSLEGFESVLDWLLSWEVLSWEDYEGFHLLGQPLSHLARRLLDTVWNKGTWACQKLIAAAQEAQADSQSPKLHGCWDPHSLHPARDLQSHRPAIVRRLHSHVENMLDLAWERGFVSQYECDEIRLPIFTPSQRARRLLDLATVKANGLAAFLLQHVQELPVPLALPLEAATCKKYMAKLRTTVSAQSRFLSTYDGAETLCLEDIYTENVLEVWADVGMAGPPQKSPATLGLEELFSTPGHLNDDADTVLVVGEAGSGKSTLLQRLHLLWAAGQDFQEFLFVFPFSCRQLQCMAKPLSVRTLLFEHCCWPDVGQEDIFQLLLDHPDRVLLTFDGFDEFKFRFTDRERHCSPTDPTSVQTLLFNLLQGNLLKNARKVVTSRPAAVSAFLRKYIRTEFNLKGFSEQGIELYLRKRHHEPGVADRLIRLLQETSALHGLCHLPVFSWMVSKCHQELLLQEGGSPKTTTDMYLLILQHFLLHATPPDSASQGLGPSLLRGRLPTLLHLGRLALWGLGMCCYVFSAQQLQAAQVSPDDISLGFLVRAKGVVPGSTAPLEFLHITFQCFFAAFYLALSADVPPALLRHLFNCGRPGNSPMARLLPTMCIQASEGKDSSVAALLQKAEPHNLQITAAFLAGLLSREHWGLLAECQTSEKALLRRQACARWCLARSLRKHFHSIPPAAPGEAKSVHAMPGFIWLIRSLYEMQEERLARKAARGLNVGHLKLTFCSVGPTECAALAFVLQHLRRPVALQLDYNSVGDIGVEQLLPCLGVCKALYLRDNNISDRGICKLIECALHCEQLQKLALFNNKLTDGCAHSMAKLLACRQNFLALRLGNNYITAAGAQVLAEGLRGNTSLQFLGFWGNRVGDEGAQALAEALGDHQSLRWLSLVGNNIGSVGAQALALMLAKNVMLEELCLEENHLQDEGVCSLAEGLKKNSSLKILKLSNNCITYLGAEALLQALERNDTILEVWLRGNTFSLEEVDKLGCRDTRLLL

For the molecule `CN(C)c1cccc(Oc2cc3c(cc2NC(=O)COCc2ccccc2)NC(=O)[C@@H](CCC(=O)NC2CC2)NC3=O)c1`, the inhibition was determined as 57.1% in assay [1], 35.8% in assay [2], 57% in assay [4] and 43.7% in assay [5]. In addition, the IC50 in assay [3] came out at 8620 nM; in assay [6], 7140 nM.
As for `CN(C)c1cccc(Oc2cc3c(cc2NC(=O)COCc2ccccc2)NC(=O)[C@@H](CCC(=O)N2CCCC2)NC3=O)c1`, the inhibition in assay [1] is 82%; in assay [2] it was 73.2%; in assay [4], 75.6%; in assay [5], 58.2%. Moreover, the IC50 turned out to be 2370 nM in assay [3] and 3790 nM in assay [6].
In the case of `COC(=O)CC[C@@H]1NC(=O)c2cc(Oc3cccc(N(C)C)c3)c(NC(=O)COCc3ccc(C(F)(F)F)cc3)cc2NC1=O`, the inhibition in assay [2] came to 89.6%; in assay [5] it was 87.8%. Moreover, the IC50 in assay [3] turned out to be 580 nM; in assay [6] it was 590 nM.
With `CCCCN(CCCC)C(=O)CC[C@H]1NC(=O)c2cc(Oc3cccc(N(C)C)c3)c(NC(=O)COCc3ccccc3)cc2NC1=O`, the inhibition in assay [1] came out at 82%; in assay [2], 81.8%; in assay [4], 88.6%; in assay [5], 85%. Moreover, the results for the IC50 in assay [3] and in assay [6] were 1300 nM and 1320 nM, respectively.
As for `COC(=O)CC[C@H]1NC(=O)c2cc(Oc3ccc(Cl)c(N(C)C)c3)c(NC(=O)COCc3ccccc3)cc2NC1=O`, the inhibition in assay [1] amounted to 73%; in assay [2] it was 58.2%; in assay [4] it was 78.1%; in assay [5], 59.9%. Moreover, the IC50 in assay [3] was determined as 2900 nM; in assay [6], 3550 nM.
Turning to `COC(=O)CC[C@H]1NC(=O)c2cc(Oc3cccc(N(C)C)c3)c(NC(=O)COCc3ccc(C#N)cc3)cc2NC1=O`, the inhibition in assay [1] is 59.6%; in assay [2], 65.4%; in assay [4] it was 67.9%; in assay [5], 72.8%. Moreover, the IC50 in assay [3] is 3990 nM; in assay [6] it was 2510 nM.
`COC(=O)CC[C@H]1NC(=O)c2cc(Oc3cccc(N(C)C)c3)c(NC(=O)COCc3cccc(Cl)c3)cc2NC1=O`: the inhibition in assay [1] was found to be 81.8%; in assay [2], 76.7%; in assay [4], 84.1%; in assay [5], 71.5%. Moreover, the IC50 in assay [3] was determined as 1290 nM; in assay [6], 2080 nM.
Regarding `COC(=O)CC[C@H]1NC(=O)c2cc(Oc3cccc(N(C)C)c3)c(NC(=O)COCc3ccc(C(F)(F)F)cc3)cc2NC1=O`, the inhibition in assay [1] stood at 90.7%; in assay [2] it was 89.8%; in assay [4], 91.9%; in assay [5], 89%. The IC50 came to 940 nM in assay [3] and 870 nM in assay [6].
For `COC(=O)CC[C@H]1NC(=O)c2cc(Oc3cc(Cl)c(Cl)c(N(C)C)c3Cl)c(NC(=O)COCc3ccccc3)cc2NC1=O`, the inhibition in assay [1] is 65.3%; in assay [2] it was 79.8%; in assay [4], 34%; in assay [5] it was 55.9%. Further, the IC50 in assay [3] is 1330 nM; in assay [6], 3780 nM.
Turning to `COC(=O)CC[C@H]1NC(=O)c2cc(Oc3cc(Cl)cc(N(C)C)c3)c(NC(=O)COCc3ccccc3)cc2NC1=O`, the inhibition in assay [1] came to 4.89%; in assay [2] it was 47.1%; in assay [4] it was 56.5%; in assay [5], 54.9%. In addition, the IC50 in assay [6] stood at 5050 nM.
For the molecule `C[C@@H]1NC(=O)c2cc(Oc3cccc(N(C)C)c3)c(NC(=O)COCc3ccc(C(F)(F)F)cc3)cc2NC1=O`, the inhibition in assay [2] is 73.8%; in assay [5], 64.5%. In addition, the half-maximal inhibitory concentration (IC50) in assay [3] amounted to 1930 nM; in assay [6] it was 940 nM.
`COC(=O)CC[C@H]1NC(=O)c2cc(Oc3cccc(N(C)C)c3)c(NC(=O)COCc3ccc(C(C)(C)C)cc3)cc2NC1=O`: the inhibition in assay [1] is 73.3%; in assay [2], 67.7%; in assay [4], 75.7%; in assay [5], 75.2%. Also, the values for the IC50 in assay [3] and in assay [6] were 1960 nM and 2390 nM, respectively.
On to `COC(=O)CC[C@H]1NC(=O)c2cc(Oc3cccc(N(C)C)c3)c(NC(=O)COCc3cccc(Br)c3)cc2NC1=O`, for which the inhibition in assay [1] worked out at 89.6%; in assay [2], 82.9%; in assay [4], 86.7%; in assay [5], 65.9%. Besides, the IC50 was 1330 nM in assay [3] and 2280 nM in assay [6].
For `CCCCNC(=O)CC[C@H]1NC(=O)c2cc(Oc3cccc(N(C)C)c3)c(NC(=O)COCc3ccccc3)cc2NC1=O`, the inhibition came out at 86% in assay [1], 81.8% in assay [2], 71.6% in assay [4] and 60.5% in assay [5]. Besides, the IC50 came to 1290 nM in assay [3] and 2880 nM in assay [6].
For `COC(=O)CC[C@H]1NC(=O)c2cc(Oc3cccc(N(C)C)c3)c(NC(=O)COCc3ccc(OC)cc3)cc2NC1=O`, the inhibition was 21.6% in assay [1], 8.57% in assay [2], 56.5% in assay [4] and 34.1% in assay [5]. Also, in assay [6], the IC50 was 9510 nM.
Take `CN(C)c1cccc(Oc2cc3c(cc2NC(=O)COCc2ccc(Cl)cc2)NC(=O)[C@@H](CCC(=O)N2CCCCC2)NC3=O)c1`: the inhibition in assay [1] came out at 85.2%; in assay [2], 82.9%; in assay [4] it was 96.7%; in assay [5], 91.2%. Also, the IC50 came out at 1060 nM in assay [3] and 900 nM in assay [6].
Turning to `CN(C)c1cccc(Oc2cc3c(cc2NC(=O)COCc2ccccc2)NC(=O)[C@@H](CCC(=O)N2CCCCC2)NC3=O)c1`, the inhibition in assay [1] worked out at 86.7%; in assay [2], 82.8%; in assay [4], 80.6%; in assay [5], 63.3%. Also, the figures for the IC50 in assay [3] and in assay [6] were 1110 nM and 2990 nM, respectively.
In the case of `COC(=O)CC[C@H]1NC(=O)c2cc(Oc3cccc(N(C)C)c3)c(NC(=O)COCc3ccc(Br)cc3)cc2NC1=O`, the inhibition was found to be 93.9% in assay [1], 91% in assay [2], 95.2% in assay [4] and 85% in assay [5]. Moreover, the results for the IC50 in assay [3] and in assay [6] were 580 nM and 1190 nM, respectively.
With `CN(C)C(=O)CC[C@H]1NC(=O)c2cc(Oc3cccc(N(C)C)c3)c(NC(=O)COCc3ccccc3)cc2NC1=O`, the inhibition in assay [1] was 68%; in assay [2], 43.1%; in assay [4], 35.5%; in assay [5], 31%. In assay [3], the IC50 amounted to 4950 nM.
The matching figures for `CCCNC(=O)CC[C@H]1NC(=O)c2cc(Oc3cccc(N(C)C)c3)c(NC(=O)COCc3ccc(F)cc3)cc2NC1=O`: 80.1%, 68%, 48.8%, 30.8% and 2810 nM.
In the case of `COC(=O)CC[C@H]1NC(=O)c2cc(Oc3cccc(N(C)C)c3)c(NC(=O)COCc3ccc4ccccc4c3)cc2NC1=O`, the inhibition in assay [2] stood at 77.7%; in assay [5] it was 70.9%. Also, the values for the IC50 in assay [3] and in assay [6] were 1610 nM and 1580 nM, respectively.
Take `COC(=O)CC[C@H]1NC(=O)c2cc(Oc3cccc(N(C)C)c3Cl)c(NC(=O)COCc3ccccc3)cc2NC1=O`: the inhibition in assay [1] is 44.2%; in assay [2], 55.8%; in assay [4], 46%; in assay [5], 44.6%.
